Data from ChEMBL document CHEMBL3608232, “Exploring the Existing Drug Space for Novel pTyr Mimetic and SHP2 Inhibitors” (ACS Med Chem Lett, 2015).
Active and inactive are the calls of the source. The rule behind the calls is not given here.

How the values were obtained:
[1] = molecular target: T1, Tyrosine-protein phosphatase non-receptor type 11 (Homo sapiens) (UniProt Q06124); test: Inhibition of phosphatase activity of SHP2 (unknown origin) using pNPP as a substrate at 50 uM after 10 mins by spectrophotometer analysis
T1 sequence (whole entry): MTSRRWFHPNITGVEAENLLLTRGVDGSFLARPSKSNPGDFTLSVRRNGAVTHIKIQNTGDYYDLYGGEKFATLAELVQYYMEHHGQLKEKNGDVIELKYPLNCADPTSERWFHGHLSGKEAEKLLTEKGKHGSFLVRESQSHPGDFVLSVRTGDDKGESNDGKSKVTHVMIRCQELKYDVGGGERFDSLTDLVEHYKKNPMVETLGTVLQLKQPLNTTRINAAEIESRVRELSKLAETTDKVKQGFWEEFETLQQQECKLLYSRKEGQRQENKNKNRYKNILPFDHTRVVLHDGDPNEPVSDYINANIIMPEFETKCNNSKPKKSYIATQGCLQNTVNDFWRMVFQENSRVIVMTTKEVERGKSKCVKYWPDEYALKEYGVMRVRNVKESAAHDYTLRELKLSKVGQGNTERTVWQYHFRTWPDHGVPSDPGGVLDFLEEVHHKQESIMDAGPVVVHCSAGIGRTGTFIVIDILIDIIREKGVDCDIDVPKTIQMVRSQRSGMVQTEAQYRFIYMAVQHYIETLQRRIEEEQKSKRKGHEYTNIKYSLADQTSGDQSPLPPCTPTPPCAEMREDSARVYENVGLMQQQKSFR

[2] = molecular target: T2, Dual specificity protein phosphatase CDC14A (Homo sapiens, UniProt Q9UNH5); test: Inhibition of phosphatase activity of human CDC14A using pNPP as a substrate after 10 mins by spectrophotometer analysis
T2 sequence (Q9UNH5 whole entry): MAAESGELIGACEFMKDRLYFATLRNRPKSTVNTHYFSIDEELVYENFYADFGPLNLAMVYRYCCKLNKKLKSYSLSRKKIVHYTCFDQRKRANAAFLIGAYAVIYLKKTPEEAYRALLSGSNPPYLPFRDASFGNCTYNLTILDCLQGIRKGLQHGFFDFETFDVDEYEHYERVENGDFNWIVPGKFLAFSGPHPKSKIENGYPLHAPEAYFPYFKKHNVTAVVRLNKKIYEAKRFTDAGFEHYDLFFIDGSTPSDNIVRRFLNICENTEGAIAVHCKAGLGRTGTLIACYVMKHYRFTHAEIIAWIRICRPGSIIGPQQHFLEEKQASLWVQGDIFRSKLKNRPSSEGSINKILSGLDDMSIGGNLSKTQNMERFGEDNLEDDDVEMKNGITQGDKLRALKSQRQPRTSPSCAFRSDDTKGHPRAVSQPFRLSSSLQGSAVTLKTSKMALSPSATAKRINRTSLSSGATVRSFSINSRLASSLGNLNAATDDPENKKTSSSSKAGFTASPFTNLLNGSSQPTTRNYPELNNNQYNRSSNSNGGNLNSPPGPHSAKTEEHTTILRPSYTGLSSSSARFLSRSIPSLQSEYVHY

[3] = molecular target: T1, Tyrosine-protein phosphatase non-receptor type 11 (Homo sapiens); test: Inhibition of SHP2 in human NCI-H1975 cells assessed as increase in EGF-induced paxillin phosphorylation at Y118 at 40 uM after 60 mins relative to control
[4] = molecular target: T3, Serine/threonine-protein phosphatase 5 (Homo sapiens, UniProt P53041); test: Inhibition of phosphatase activity of human PP5 using pNPP as a substrate after 10 mins by spectrophotometer analysis
T3 sequence (P53041 whole entry): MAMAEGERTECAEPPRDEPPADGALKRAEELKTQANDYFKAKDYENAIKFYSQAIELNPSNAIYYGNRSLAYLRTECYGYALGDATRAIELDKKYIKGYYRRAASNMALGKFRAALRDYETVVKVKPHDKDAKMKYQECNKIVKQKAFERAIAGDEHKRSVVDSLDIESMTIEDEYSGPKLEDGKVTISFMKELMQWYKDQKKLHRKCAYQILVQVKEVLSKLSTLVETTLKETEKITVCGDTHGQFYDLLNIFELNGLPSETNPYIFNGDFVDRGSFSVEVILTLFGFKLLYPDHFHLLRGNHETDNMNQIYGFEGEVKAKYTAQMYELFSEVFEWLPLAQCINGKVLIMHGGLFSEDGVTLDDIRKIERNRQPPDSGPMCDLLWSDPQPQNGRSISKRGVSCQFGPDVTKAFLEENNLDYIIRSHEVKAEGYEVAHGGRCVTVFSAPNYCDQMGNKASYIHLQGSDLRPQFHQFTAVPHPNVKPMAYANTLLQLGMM

[5] = molecular target: T4, Tyrosine-protein phosphatase non-receptor type 7 (Homo sapiens, UniProt P35236); test: Inhibition of phosphatase activity of human HePTP using pNPP as a substrate after 10 mins by spectrophotometer analysis
T4 sequence (P35236 whole entry): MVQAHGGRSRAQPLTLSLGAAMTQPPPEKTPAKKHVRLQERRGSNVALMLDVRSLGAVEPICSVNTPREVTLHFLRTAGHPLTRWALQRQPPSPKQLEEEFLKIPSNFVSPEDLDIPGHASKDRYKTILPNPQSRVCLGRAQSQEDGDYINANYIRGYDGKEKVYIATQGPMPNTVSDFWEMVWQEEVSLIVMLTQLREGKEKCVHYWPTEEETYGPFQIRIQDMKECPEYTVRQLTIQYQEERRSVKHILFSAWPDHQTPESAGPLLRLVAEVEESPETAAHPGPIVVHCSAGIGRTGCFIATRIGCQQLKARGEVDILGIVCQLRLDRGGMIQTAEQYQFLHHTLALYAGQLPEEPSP

NCI-H1975 = test: Cytotoxicity against human NCI-H1975 cells by MTT assay; type: functional, cell-based
[6] = molecular target: T5, Tyrosine-protein phosphatase non-receptor type 22 (Homo sapiens, UniProt Q9Y2R2); test: Inhibition of phosphatase activity of human LYP using pNPP as a substrate after 10 mins by spectrophotometer analysis
T5 sequence (Q9Y2R2 whole entry): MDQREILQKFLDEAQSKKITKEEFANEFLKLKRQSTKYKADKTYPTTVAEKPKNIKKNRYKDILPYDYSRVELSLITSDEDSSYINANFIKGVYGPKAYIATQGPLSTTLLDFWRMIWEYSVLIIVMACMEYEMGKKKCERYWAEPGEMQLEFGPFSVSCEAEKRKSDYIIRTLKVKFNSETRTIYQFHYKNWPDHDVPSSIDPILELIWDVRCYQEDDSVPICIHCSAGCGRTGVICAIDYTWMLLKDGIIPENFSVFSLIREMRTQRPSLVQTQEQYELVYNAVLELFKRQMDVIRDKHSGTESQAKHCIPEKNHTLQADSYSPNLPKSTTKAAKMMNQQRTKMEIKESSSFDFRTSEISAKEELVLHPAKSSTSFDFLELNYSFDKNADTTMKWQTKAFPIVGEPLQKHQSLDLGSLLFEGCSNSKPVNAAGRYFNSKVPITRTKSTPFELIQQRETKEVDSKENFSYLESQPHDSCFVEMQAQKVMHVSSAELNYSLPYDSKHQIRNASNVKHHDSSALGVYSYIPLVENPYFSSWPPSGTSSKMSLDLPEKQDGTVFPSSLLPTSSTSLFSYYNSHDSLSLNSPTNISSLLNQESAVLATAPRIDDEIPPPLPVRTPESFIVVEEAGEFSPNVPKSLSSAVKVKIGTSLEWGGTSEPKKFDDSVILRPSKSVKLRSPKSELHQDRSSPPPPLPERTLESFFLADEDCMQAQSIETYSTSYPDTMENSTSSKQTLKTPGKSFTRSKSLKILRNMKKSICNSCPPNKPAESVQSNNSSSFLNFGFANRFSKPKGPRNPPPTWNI

[7] = molecular target: T6, Tyrosine-protein phosphatase non-receptor type 9 (Homo sapiens, UniProt P43378); test: Inhibition of phosphatase activity of human Meg2 using pNPP as a substrate after 10 mins by spectrophotometer analysis
T6 sequence (P43378 whole entry): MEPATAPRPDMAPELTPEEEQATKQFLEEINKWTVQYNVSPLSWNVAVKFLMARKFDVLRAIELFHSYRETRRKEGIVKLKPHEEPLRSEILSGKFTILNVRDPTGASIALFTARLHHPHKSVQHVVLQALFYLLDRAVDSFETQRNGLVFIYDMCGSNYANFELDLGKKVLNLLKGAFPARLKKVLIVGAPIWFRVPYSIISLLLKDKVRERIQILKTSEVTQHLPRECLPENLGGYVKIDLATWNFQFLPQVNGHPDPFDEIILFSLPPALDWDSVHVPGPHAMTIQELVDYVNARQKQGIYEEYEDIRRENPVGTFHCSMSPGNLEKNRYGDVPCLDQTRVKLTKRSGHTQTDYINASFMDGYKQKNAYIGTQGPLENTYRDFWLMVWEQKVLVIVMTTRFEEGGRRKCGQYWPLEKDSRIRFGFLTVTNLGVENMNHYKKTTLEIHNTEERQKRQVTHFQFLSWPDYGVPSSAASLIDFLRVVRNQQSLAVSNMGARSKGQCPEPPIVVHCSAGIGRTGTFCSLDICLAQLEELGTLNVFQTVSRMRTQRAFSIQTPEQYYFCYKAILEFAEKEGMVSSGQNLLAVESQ

[8] = molecular target: Receptor-type tyrosine-protein phosphatase epsilon (Homo sapiens, UniProt P23469); test: Inhibition of phosphatase activity of human PTPepsilon using pNPP as a substrate after 10 mins by spectrophotometer analysis
[9] = molecular target: Receptor-type tyrosine-protein phosphatase mu (Homo sapiens, UniProt P28827); test: Inhibition of phosphatase activity of human PTPmu using pNPP as a substrate after 10 mins by spectrophotometer analysis
[10] = molecular target: Dual specificity protein phosphatase 3 (Homo sapiens, UniProt P51452); test: Inhibition of phosphatase activity of human VHR using pNPP as a substrate after 10 mins by spectrophotometer analysis
[11] = molecular target: T7, Low molecular weight phosphotyrosine protein phosphatase (Homo sapiens, UniProt P24666); test: Inhibition of phosphatase activity of human LMWPTP using pNPP as a substrate after 10 mins by spectrophotometer analysis
T7 sequence (P24666 whole entry): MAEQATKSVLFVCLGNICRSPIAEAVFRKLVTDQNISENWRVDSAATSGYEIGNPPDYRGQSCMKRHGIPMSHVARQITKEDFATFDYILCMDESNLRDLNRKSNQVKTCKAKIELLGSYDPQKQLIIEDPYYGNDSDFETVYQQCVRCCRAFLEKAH

[12] = molecular target: Receptor-type tyrosine-protein phosphatase F (Homo sapiens, UniProt P10586); test: Inhibition of phosphatase activity of human LAR using pNPP as a substrate after 10 mins by spectrophotometer analysis
[13] = molecular target: T8, Tyrosine-protein phosphatase non-receptor type 11 (Homo sapiens, UniProt Q06124); test: Competitive inhibition of phosphatase activity of SHP2 (unknown origin) using pNPP as a substrate Lineweaver-Burk plot analysis
T8 sequence (Q06124 whole entry): T1 sequence (whole entry)
Summary of the method: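 SHP2-catalysed hydrolysis of para-nitrophenyl phosphate measured with inhibitor at 0, 0.25, 0.5 and 0.75 μM. Inhibition mode assigned from a Lineweaver–Burk (double-reciprocal) plot.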

[14] = molecular target: Receptor-type tyrosine-protein phosphatase gamma (Homo sapiens, UniProt P23470); test: Inhibition of phosphatase activity of human PTPgamma using pNPP as a substrate after 10 mins by spectrophotometer analysis
SK-BR-3 = test: Growth inhibition of human SKBR3 cells expressing ErbB2 in 3D matrigel after 5 days; type: functional, cell-based
[15] = molecular target: Receptor-type tyrosine-protein phosphatase beta (Homo sapiens, UniProt P23467); test: Inhibition of phosphatase activity of human PTPbeta using pNPP as a substrate after 10 mins by spectrophotometer analysis
[16] = molecular target: Receptor-type tyrosine-protein phosphatase alpha (Homo sapiens, UniProt P18433); test: Inhibition of phosphatase activity of human PTPalpha using pNPP as a substrate after 10 mins by spectrophotometer analysis
[17] = molecular target: T1, Tyrosine-protein phosphatase non-receptor type 11 (Homo sapiens); test: Inhibition of SHP2 in human NCI-H1975 cells assessed as reduction of EGF-induced ERK1/2 activation at 40 uM after 60 mins relative to control; type: cell-based
Summary of the method: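 H1975 cells were stimulated with EGF and ERK1/2 and paxillin phosphorylation was assessed by immunoblot. Band intensities were quantified, and pERK1/2/total ERK1/2 or pPaxillin(Y118)/total paxillin ratios were normalized to the reference. Blots are representative of at least two independent experiments, with quantified values given as mean ± SD.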

MDA-MB-231 = test: Cytotoxicity against human MDA-MB-231 cells by MTT assay; type: functional, cell-based

Chain of Receptor-type tyrosine-protein phosphatase alpha (P18433 whole entry): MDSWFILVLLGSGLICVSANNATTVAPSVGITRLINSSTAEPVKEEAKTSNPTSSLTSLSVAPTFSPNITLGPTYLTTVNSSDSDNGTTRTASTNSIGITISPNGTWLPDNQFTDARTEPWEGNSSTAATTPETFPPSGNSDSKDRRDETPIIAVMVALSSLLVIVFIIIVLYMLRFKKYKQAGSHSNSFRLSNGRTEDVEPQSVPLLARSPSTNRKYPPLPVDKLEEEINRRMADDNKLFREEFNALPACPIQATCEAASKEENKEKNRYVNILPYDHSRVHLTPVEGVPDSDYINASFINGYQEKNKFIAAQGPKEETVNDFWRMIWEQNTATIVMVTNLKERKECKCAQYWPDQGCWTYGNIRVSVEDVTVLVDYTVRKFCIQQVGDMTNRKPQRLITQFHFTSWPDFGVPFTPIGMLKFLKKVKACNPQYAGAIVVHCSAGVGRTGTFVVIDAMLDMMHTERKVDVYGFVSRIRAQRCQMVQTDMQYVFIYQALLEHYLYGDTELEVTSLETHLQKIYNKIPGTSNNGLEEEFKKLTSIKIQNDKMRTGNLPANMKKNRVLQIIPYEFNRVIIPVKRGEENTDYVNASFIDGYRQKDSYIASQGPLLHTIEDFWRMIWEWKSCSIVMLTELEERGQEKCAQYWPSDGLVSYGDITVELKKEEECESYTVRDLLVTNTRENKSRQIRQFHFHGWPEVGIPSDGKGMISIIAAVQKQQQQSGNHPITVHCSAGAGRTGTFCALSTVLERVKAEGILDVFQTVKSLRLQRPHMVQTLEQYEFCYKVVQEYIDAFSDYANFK
Chain of Dual specificity protein phosphatase 3 (P51452 whole entry): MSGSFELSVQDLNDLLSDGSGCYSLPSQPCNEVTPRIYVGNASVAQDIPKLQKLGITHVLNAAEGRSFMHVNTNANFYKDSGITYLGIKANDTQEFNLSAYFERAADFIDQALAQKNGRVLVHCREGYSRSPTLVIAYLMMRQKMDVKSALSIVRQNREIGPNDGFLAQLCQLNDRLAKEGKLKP
Chain of Receptor-type tyrosine-protein phosphatase mu (P28827 whole entry): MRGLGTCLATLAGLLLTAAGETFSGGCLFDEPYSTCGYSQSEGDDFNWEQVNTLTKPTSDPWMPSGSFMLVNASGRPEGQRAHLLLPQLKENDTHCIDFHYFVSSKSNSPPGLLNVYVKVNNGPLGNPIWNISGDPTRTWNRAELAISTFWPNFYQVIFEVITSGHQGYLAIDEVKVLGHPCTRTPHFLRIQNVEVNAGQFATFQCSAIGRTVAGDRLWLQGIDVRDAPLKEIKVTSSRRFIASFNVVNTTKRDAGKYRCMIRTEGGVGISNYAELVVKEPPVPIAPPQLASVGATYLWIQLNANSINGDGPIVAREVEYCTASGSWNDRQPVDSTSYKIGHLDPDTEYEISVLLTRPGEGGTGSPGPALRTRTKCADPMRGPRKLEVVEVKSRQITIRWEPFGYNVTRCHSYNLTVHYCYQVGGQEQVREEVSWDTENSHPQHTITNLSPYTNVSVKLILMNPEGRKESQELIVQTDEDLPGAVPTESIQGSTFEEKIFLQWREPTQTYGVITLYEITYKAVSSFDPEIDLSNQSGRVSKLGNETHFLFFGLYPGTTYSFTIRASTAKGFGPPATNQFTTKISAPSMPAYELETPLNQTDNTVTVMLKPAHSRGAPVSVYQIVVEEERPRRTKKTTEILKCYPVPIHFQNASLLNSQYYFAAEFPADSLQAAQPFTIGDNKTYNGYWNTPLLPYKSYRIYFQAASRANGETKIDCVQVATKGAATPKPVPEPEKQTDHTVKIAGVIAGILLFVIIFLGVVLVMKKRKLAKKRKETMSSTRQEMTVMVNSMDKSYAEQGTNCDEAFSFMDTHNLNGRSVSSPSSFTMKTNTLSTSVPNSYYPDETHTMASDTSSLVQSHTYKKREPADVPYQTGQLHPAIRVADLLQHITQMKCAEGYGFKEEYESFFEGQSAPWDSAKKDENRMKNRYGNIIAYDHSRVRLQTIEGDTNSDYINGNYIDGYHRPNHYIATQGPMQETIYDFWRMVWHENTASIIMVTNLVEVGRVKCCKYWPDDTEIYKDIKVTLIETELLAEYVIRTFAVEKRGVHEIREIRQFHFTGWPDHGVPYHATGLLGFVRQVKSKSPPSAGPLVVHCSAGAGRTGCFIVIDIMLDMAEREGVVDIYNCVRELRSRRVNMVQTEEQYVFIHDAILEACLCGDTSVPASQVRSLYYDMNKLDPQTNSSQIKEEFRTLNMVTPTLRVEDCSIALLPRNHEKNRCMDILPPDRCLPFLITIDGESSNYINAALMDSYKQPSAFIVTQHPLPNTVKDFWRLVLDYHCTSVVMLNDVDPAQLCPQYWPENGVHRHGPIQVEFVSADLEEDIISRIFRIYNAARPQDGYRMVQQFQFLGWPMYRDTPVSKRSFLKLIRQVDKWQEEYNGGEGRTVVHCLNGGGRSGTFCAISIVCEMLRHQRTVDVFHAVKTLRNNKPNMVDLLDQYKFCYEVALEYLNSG
Chain of Receptor-type tyrosine-protein phosphatase beta (P23467 whole entry): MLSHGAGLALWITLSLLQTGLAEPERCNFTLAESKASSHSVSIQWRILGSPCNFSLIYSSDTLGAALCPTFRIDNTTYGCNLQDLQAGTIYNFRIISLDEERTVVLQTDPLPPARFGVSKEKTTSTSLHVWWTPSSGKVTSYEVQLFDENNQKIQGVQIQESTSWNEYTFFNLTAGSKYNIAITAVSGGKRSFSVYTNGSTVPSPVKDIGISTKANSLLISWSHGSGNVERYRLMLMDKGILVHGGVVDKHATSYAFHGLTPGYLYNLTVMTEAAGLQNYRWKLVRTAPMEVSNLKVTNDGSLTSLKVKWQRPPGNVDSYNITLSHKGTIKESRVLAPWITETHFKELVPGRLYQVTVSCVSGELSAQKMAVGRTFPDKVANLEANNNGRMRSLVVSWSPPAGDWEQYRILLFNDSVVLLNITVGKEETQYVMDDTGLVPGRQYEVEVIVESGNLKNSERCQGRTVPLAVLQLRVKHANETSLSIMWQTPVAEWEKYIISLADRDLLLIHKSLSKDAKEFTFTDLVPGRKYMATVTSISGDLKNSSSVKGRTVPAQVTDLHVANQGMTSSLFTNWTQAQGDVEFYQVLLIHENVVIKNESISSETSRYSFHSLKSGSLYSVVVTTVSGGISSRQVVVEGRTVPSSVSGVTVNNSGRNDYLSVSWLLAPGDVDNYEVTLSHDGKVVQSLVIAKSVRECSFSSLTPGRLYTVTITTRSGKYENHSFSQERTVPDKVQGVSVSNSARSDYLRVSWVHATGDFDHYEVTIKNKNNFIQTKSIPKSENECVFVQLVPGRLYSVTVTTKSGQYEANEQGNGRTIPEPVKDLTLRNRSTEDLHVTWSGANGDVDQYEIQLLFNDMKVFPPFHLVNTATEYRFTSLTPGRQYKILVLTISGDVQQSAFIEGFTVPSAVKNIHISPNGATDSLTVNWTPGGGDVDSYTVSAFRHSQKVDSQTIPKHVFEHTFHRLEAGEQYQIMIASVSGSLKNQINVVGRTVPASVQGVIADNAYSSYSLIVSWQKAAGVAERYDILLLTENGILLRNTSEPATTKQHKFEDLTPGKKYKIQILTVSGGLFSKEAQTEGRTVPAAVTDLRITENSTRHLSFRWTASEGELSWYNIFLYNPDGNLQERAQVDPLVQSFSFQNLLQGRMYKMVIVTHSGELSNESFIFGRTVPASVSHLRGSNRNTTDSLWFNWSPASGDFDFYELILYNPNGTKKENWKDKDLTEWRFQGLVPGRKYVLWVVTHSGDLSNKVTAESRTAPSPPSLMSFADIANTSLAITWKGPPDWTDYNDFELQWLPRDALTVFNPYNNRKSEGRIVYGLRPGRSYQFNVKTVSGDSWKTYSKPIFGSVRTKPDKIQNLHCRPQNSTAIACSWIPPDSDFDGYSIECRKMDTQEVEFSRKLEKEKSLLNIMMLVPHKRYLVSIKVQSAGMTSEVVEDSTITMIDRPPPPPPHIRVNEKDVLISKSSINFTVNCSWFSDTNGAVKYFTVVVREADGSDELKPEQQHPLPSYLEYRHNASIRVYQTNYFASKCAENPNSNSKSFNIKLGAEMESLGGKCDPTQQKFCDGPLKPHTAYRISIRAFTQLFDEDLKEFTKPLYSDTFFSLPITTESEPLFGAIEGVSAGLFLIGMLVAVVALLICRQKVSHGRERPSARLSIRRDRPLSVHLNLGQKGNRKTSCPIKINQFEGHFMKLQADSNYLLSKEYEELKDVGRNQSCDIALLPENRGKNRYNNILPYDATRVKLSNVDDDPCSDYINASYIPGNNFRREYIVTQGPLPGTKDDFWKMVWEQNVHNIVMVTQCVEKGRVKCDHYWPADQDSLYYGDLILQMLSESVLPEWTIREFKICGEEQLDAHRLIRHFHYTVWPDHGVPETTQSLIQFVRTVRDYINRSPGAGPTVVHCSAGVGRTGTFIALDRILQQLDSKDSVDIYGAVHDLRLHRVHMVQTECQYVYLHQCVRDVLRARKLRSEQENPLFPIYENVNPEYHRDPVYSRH

O=C(O)C(=O)NCc1ccc(NC(=O)C(c2ccccc2)S(=O)(=O)O)cc1 (configuration not stated)
inhibition [1]: inactive

O=C(Nc1ccc(I)cc1)C(=O)Nc1ccc(NC(=O)C(c2ccccc2)S(=O)(=O)O)cc1 (configuration not stated)
IC50 [2]: > 50 µM
fold change (FC) [3]: 1.3
IC50 [4]: > 50 µM
IC50 [5]: > 50 µM
Activity (NCI-H1975): Dose-dependent effect
IC50 [6]: > 50 µM
IC50 [7]: > 50 µM
IC50 [8]: > 50 µM
IC50 [9]: > 50 µM
IC50 [10]: > 50 µM
IC50 [11]: > 50 µM
IC50 [12]: > 50 µM
Ki [13]: 0.51 µM
IC50 [14]: > 50 µM
growth inhibition (GI) (SK-BR-3): Dose-dependent effect
IC50 [15]: > 50 µM
IC50 [16]: > 50 µM
fold change (FC) [17]: 0.6
Activity (MDA-MB-231): Dose-dependent effect

O=C(O)C(=O)Nc1cccc(NC(=O)C(c2ccccc2)S(=O)(=O)O)c1 (configuration not stated)
inhibition [1]: inactive

O=C(O)C(=O)Nc1ccc(NC(=O)C(c2ccccc2)S(=O)(=O)O)cc1 (configuration not stated)
inhibition [1]: inactive
